Shown are actives, neighbours in structure and some others; about 4.6% of the full set was active somewhere.
NALP1 inh = blocks the NALP1 inflammasome reconstituted in yeast | inhibition, % at 10 µM | S. cerevisiae NALP1/ASC/caspase-1 growth, X-gal OD620, 72 h | 280,000 compounds, 0.61% hits; in the data active means inhibition mostly above about 24%, no sharp cut-off; inactive means mostly below about 32%
NALP3 yeast inh = blocks the NALP3 inflammasome reconstituted in yeast; Yeast reconstituted NLRP3/ASC/caspase-1, beta-gal luminescence, 24 h; 330,000 compounds, 0.39% hits; inhibition, % at 10 µM;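 active means inhibition of 50% or more; inactive means inhibition below 50%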;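 further: plate controls were induced DMSO wells for no effect and uninduced yeast grown without galactose for full effect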
PolyA inhibitor = blocks polyadenylation in yeast reporter cells; S. cerevisiae SKY197-pL101 polyadenylation reporter, beta-gal luminescence; efflux-impaired pdr1/pdr3 knockout yeast; score 100 = 6 SD above DMSO; activity score, % at 12 µM; 300,000 compounds, 0.02% hits; AID 1875;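 active means lowest replicate activity score at least 50, where 100 means six control SD above control mean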;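 further: yeast exposed to compound for 9 h at 30 °C; higher score means more reporter readthrough which indicates perturbed polyadenylation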
ALR H2O2 inh = inhibitors of human sulfhydryl oxidase ALR. P55789. purified ALR, DTT oxidation, H2O2 HRP-luminol luminescence. inhibition, % (concentration not given with the values). 290,000 compounds, 3.8% hits;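 active means mean replicate inhibition above about 79%, with every replicate also reaching it, limit read from the data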
Arrestin-AP2 inh = human beta-arrestin and AP2 interaction inhibition; AID 504490; 340,000 compounds, 0.31% hits; inhibition, % at 10 µM; FITC-arrestin peptide / GST-AP2 beads, flow cytometry; AP2 beta2 appendage carries R879A mutation;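 active means inhibition above a set limit, near 3 SD of compounds lacking own fluorescence, cut at about 54% in these data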;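 further: plate controls were DMSO wells for no effect and 5 µM unlabelled arrestin peptide for full effect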
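system = GST-tagged AP2 beta2-adaptin appendage (R879A) on 4 µm glutathione beads | reagent = FITC-labelled arrestin peptide probe, 50 nM final | schedule = compound with beads 12 min RT, then probe 1 h RT | signal = HyperCyt-sampled flow cytometry, FL1 channel, ex 488/em 535 nm | read-out = percent response from loss of bead-bound FITC fluorescence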
DSG3 Ab inh = human desmoglein-3 autoantibody binding inhibition. P32926. DSG3-coupled beads, scFv-anti-DSG3-GFP binding, flow cytometry; active compounds read low. binding (percent of control), % at 10 µM. 310,000 compounds, 0.48% hits;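 active means binding more than 3 SD below its plate's average and above zero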;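 further: hits lower antibody fragment binding to DSG3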
Target sequence (P32926 whole entry, looked up, the tested form may be a part): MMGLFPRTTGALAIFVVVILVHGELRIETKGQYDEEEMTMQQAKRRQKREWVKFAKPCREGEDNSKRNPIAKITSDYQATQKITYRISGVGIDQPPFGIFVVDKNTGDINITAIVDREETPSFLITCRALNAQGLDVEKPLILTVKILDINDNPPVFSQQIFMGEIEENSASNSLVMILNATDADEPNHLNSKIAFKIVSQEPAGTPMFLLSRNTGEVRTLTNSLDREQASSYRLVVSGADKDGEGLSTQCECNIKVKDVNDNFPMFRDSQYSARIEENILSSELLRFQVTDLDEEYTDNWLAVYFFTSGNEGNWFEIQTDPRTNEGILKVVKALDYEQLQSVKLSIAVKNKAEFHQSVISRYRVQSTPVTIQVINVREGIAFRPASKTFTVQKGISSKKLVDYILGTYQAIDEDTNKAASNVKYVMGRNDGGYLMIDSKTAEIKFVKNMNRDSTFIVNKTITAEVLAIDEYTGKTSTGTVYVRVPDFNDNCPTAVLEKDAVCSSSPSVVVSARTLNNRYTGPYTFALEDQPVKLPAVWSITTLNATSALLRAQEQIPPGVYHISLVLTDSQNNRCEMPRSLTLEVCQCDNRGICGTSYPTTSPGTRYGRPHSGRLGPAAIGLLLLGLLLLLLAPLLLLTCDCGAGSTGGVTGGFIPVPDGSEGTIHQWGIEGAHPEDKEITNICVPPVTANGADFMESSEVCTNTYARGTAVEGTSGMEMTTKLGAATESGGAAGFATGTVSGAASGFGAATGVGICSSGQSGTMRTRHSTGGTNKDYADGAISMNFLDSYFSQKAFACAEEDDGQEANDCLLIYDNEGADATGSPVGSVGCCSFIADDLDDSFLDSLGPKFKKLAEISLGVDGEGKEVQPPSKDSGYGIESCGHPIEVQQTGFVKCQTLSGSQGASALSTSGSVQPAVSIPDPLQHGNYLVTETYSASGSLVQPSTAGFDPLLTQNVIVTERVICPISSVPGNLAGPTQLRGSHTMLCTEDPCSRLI
Active calls of the source: *; nt = not tested or not shown.

SMILES | NALP1 inh | NALP3 yeast inh | PolyA inhibitor | ALR H2O2 inh | Arrestin-AP2 inh | DSG3 Ab inh
Cc1cc2ncn(C(=O)c3ccc(F)cc3)c2cc1C | 7.5 | 10.1 | 7.0 | 97.7* | 41.9 | 137.4
Cc1ccccc1SCC(=O)OCC(=O)Nc1ccc(N(C)C)cc1 | -0.7 | 2.5 | -10.3 | 99.2* | 5.2 | 96.9
O=C(COc1ccc(C(=S)N2CCOCC2)cc1Cl)Nc1ccccc1Cl | 6.1 | 28.0 | 4.7 | -3.0 | -11.9 | 83.0*
Nc1nnn(CC(=O)N/N=C/c2cccc(Cl)c2)n1 | nt | 7.8 | 8.9 | -4.0 | 30.4 | 77.5*
CC(C)CN(C(=O)COC(=O)c1ccccc1SCC(=O)N1CCCC1)C1CCS(=O)(=O)C1 (stereo not given) | nt | nt | nt | nt | 3.0 | 113.0
Cc1cc(=O)oc2cc(OCC(=O)NC3(C#N)CCCCC3)ccc12 | nt | nt | nt | nt | nt | 106.0
COc1cccc2c(SCC(=O)N/N=C/c3ccccc3)cc(C)nc12 | 40.2 | 9.8 | 5.5 | 98.6* | -1.4 | 105.7
CC(C)(C)N(Cc1ccc2c(c1)OCO2)C(=O)/C=C\S(=O)c1ccccc1 (stereo not given) | nt | nt | nt | nt | 35.5 | nt
C/C(N)=C(/C#N)C(=O)COC(=O)c1cc2c(s1)CCC(C)C2 (stereo not given) | 4.5 | 17.6 | -16.4 | 96.2* | 14.8 | 121.7
COc1ccc(S(=O)(=O)N2CCN(C(=O)c3cnc(C)cn3)CC2)cc1 | 6.4 | 7.1 | 9.4 | -7.3 | 3.4 | 105.3
Cc1ccc(C)c(N2CCN(CCCNC(=O)CCC(=O)N3CCOc4ccc(Cl)cc43)CC2)c1 | 4.4 | 12.3 | -12.8 | 17.3 | nt | nt
COCCCNC(=O)c1c(N)n(/N=C/c2cccnc2)c2nc3ccccc3nc12 | 4.4 | 11.8 | -1.7 | 7.6 | 0.4 | nt
Cc1cc(SCC(=O)N/N=C/c2ccc(O)c(O)c2)c(C)cc1Br | 7.1 | 25.2 | 12.2 | 98.8* | 38.3 | 98.5
COc1ccc(NC(=O)CSc2nc3c([nH]c4ccccc43)c(=O)n2C)c(OC)c1 | 2.5 | 11.1 | -2.6 | -0.9 | -1.5 | 49.4*
CCN(CC)CCNC(=O)c1ccc(NC(=O)c2ccc(-n3cncn3)c([N+](=O)[O-])c2)cc1 | nt | nt | nt | nt | nt | 98.0
CC(NCCCSc1ccccc1)C(O)c1ccc(O)cc1 (stereo not given) | nt | nt | nt | nt | nt | 102.1
O=C1CSC(=S)N1c1cccc(Br)c1 | 11.9 | 37.6 | -20.4 | -22.6 | 4.0 | 118.2
O=C(Nc1nc2ccccc2s1)C1CCCO1 (stereo not given) | 12.0 | 30.4 | -0.8 | 1.9 | -4.3 | 98.6
Cc1cc(Br)c(NC(=O)CN2C(=O)NC3(CCOc4ccccc43)C2=O)c(Br)c1 (stereo not given) | nt | nt | nt | nt | nt | 110.9
CC(=O)c1c(C)[nH]c(C(=O)CSc2nnc(CN3CCCCCC3=O)n2-c2ccccn2)c1C | 41.7* | 12.1 | -2.1 | 13.6 | -4.3 | 94.8
CCC1(C)CN=C(c2ccccc2)NC1 (stereo not given) | nt | nt | nt | nt | 3.6 | 125.1
COCCCNCCCOc1ccc(Cl)cc1Br | 18.7 | 11.3 | 5.4 | -6.7 | 3.7 | nt
CCc1noc(C)c1C(=O)NC1CC(C)(C)Cc2c1cnn2-c1ccccc1 (stereo not given) | 12.1 | 7.7 | -2.9 | -4.3 | 11.8 | nt
O=C(c1cc2cc3ccc(Cl)cc3nc2o1)N1CCN(Cc2ccc3c(c2)OCO3)CC1 | nt | nt | nt | nt | -16.3 | 59.3*
COc1ccccc1-c1ccc([C@@H]2C[C@H]3[C@@H](CN2)CON3C)cc1 | nt | nt | nt | nt | nt | 97.8
SMILES | NALP1 inh | NALP3 yeast inh | PolyA inhibitor | ALR H2O2 inh | Arrestin-AP2 inh | DSG3 Ab inh
Cn1ncc(Cl)c1C(=O)N/N=C/c1cc2c(cc1[N+](=O)[O-])OCO2 | -2.8 | 3.4 | 7.3 | -3.9 | 6.9 | 70.6*
CC(O)(CC(=O)CC(=O)c1ccccc1)c1ccccc1 (stereo not given) | nt | nt | nt | nt | -0.1 | 95.4
Cc1ccccc1-n1c(SCC(=O)Nc2c(C)cccc2C)nc(O)cc1=O | 1.9 | 18.7 | -13.9 | -8.8 | 3.7 | nt
CC(C)NC(=O)Cc1ccc(Br)cc1 | nt | -6.5 | 10.3 | nt | 5.4 | nt
Cn1c(SCc2ccc(Br)cc2)nc2ccccc2c1=O | 21.6 | 33.2 | 1.9 | -1.0 | -2.8 | 116.8
Cc1ccc(S(=O)(=O)N2CCN(C(=O)COC(=O)/C=C/c3ccc(OC(F)F)cc3)CC2)cc1 | nt | nt | nt | nt | 6.2 | nt
CN1CCc2nc(SCC(=O)Nc3ccc(F)cc3)c(C#N)cc2C1 | 6.1 | 9.6 | 2.8 | 99.1* | nt | nt
O=C(N/N=C(\CC(=O)c1cccs1)C(F)(F)F)c1cccnc1 | 19.9 | 17.7 | -5.2 | 60.4 | -1.1 | 112.2
COC(=O)c1[nH]c2ccc(C)cc2c1NS(=O)(=O)c1ccc(F)cc1 | 25.8 | -10.7 | 11.2 | 78.9* | 4.7 | 115.0
O=C(O)CCN1C(=O)CC(N2C(=O)/C(=C/c3ccc(Cl)cc3)SC2=S)C1=O (stereo not given) | 43.3 | 3.2 | 5.3 | 98.4* | -1.7 | 95.8
C[n+]1c2n(c3ccccc31)N=C(c1ccc(-c3ccccc3)cc1)CS2 | 14.7 | 9.7 | -18.8 | 99.0* | -2.2 | 98.4
CCCc1c(C(=O)OCC)[nH]c2c1C(=O)CCC2 | 43.2* | -0.7 | 19.1 | nt | 6.7 | 101.6
CCOc1ccccc1NC(=O)C1CCC(=O)N1S(=O)(=O)c1ccc(C)cc1 (stereo not given) | 12.1 | -0.5 | 26.5 | -8.1 | 30.7 | 100.6
O=C(NCc1ccco1)c1ccccc1Nc1ccc(F)cc1 | 5.8 | 17.5 | nt | 99.0* | -5.2 | nt
Cc1sc(NC(=O)CSC2=NCCS2)nc1-c1ccccc1 | 15.2 | 2.0 | 1.2 | 98.7* | 4.4 | 91.2
Cc1cnc(SCc2ccc(Cl)cc2Cl)[nH]c1=O | -1.1 | 41.9 | -28.6 | -27.3 | 0.8 | 96.4
COc1cc([N+](=O)[O-])ccc1-c1ccc(C(=O)Nc2ccc(NC(C)=O)cc2)o1 | -3.1 | nt | 2.7 | 97.8* | 6.9 | 107.8
COC(=O)c1scc(C)c1N/N=C(\C)c1cc(F)c(Cl)cc1F | 42.0* | 5.3 | -15.5 | -1.4 | 23.8 | 92.7
COc1ccc(NC(=O)CSc2nc(-c3ccco3)nc3cc(=O)[nH]n23)cc1Cl | 0.8 | 8.7 | -2.4 | 99.1* | 18.4 | 99.4
CCn1c(SCCC(=O)O)nnc1-c1cccnc1 | 7.0 | 6.5 | 8.7 | -23.4 | 22.8 | 105.9
CC(C)(C)OC(=O)N1CCN(C(=O)c2nc[nH]c2C(=O)N2CCN(c3ccccc3)CC2)CC1 | nt | -1.2 | nt | 16.1 | 0.0 | 102.1
O=C(CSc1c[nH]c2ccccc12)NCc1ccc2c(c1)OCO2 | 24.1 | -8.4 | -3.4 | 98.3* | -7.5 | 112.4
O=C(Nc1ccc(OC(F)(F)F)cc1)Nc1cccc([N+](=O)[O-])c1 | 59.4* | 43.2 | -15.9 | 12.1 | -1.8 | 109.1
CCc1ccc(OCC(=O)OC2CCS(=O)(=O)C2)cc1 (stereo not given) | 24.8* | 14.3 | -1.4 | -12.4 | -5.2 | 98.5
Nc1n[nH]c2cc(=O)n(-c3cccc(C(F)(F)F)c3)nc12 | -12.8 | 12.3 | -2.8 | 93.4* | 22.4 | 95.8
NC(=O)C1CCN(C(=O)CSc2nc(O)cc(=O)[nH]2)CC1 | 0.7 | 17.1 | 1.3 | 3.0 | -1.2 | 108.2
Cc1ccc(S(=O)(=O)N(C)C[C@@H]2Oc3ncc(Br)cc3C(=O)N([C@H](C)CO)C[C@@H]2C)cc1 | nt | nt | nt | nt | nt | 102.8

Bioassay records (PubChem BioAssay)
